Tm and folding enthalpy data for 36 sequences are collected here from the array DNA melting data of Ke et al. (doi:10.1101/2024.01.08.574731).

Series [1] is described as follows: melting temperature; fluorescence melt of hairpins on a sequencing array, two-state fit, raised by 9.35 °C to match UV melts. Particulars: sodium 0.088 M. In outline: (§1)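 Melting temperature and folding enthalpy were derived from bootstrapped two-state fits. The fitted temperatures were raised by 9.35 °C to agree with UV melts, and four replicates were combined by inverse variance. The underlying data were Cy3 fluorescence images of library hairpins, with annealed Cy3 and quencher oligos, on a sequenced MiSeq flow cell in 50 mM Na-HEPES pH 8.0, 25 mM NaCl, taken in 2.5 °C steps up to 60 °C, normalised to pre-quench Cy3 and to control constructs.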

The nature of series [2]: folding enthalpy; higher = less favourable; fluorescence melt of hairpins on a sequencing array, two-state fit. Particulars: sodium 0.088 M. In outline: as §1

As for GCCGGCGAAAGCCTTGGC ((((((....)))..))), the Tm in series [1] is 54.8 °C. Moreover, the folding enthalpy in series [2] was -20.8 kcal/mol.
In the same order, the values of GCCGGCGGAAACGCCGAC (.(((((....))))).) are 59.4 °C and -10.3 kcal/mol.
The like results for GCCGGGCGAAAGCCAAGC ((..(((....)))..)) were, in that order, 46.8 °C and -14.5 kcal/mol.
In the same order, the values of GCCGGGCGAAAGCCTAGC ((..(((....)))..)) are 44.1 °C and -13.6 kcal/mol.
As to GCCGGGGGAAACCCTGGC (((.(((....))).))), in series [1], the Tm amounted to 65.4 °C. In addition, the folding enthalpy in series [2] is -40.9 kcal/mol.
The like results for GCCGGGTCGAAAGACGGC (((..(((....)))))) were, in that order, 54.9 °C and -31 kcal/mol.
With GCCGGTCCGAAAGGAGGC (((..(((....)))))), in series [1], the Tm came out at 48 °C. Also, the folding enthalpy in series [2] is -21.9 kcal/mol.
The like results for GCCGGTGCGAAAGCAGGC (((..(((....)))))) were, in that order, 56.8 °C and -17.1 kcal/mol.
In the same order, the values of GCCGGTGGAAACGTCGGC ((((..(....)..)))) are 52.3 °C and -42 kcal/mol.
Take GCCGTAGGAAACCACGGC (((((.(....).))))): the Tm in series [1] was determined as 54.4 °C. Moreover, the folding enthalpy in series [2] is -34.2 kcal/mol.
With GCCGTAGGAAACTACAGC ((.((((....)))).)), the Tm in series [1] is 39.6 °C. Moreover, in series [2], the folding enthalpy was -11.7 kcal/mol.
Consider GCCGTCGAAAGACCCGGC ((((((....)))..))), for which the Tm in series [1] came to 47.9 °C. In series [2], the folding enthalpy was -18.3 kcal/mol.
In the case of GCCGTCGAAAGACCTGGC ((((((....)))..))), the Tm in series [1] came to 44.7 °C. Also, the folding enthalpy in series [2] is -19.8 kcal/mol.
For GCCGTCGAAAGACGAGGC ((((((....)))..))), the Tm in series [1] was 55.5 °C. In series [2], the folding enthalpy was -17.8 kcal/mol.
The like results for GCCGTCGAAAGACTCGGC ((((((....)))..))) were, in that order, 48.8 °C and -23.8 kcal/mol.
Consider GCCGTCGAAAGACTTGGC ((((((....)))..))), for which the Tm in series [1] came out at 50.5 °C. In addition, the folding enthalpy in series [2] was -17.2 kcal/mol.
In the same order, the values of GCCGTCGCGAAAGCGGGC (((..(((....)))))) are 54.5 °C and -17.9 kcal/mol.
Turning to GCCGTGCGAAAGCAACGC ((..(((....)))..)), in series [1], the Tm is 54.1 °C. Moreover, the folding enthalpy in series [2] was -10.9 kcal/mol.
The like results for GCCGTGCGAAAGCACCGC ((.((((....)))).)) were, in that order, 55.8 °C and -16 kcal/mol.
In the same order, the values of GCCGTGCGAAAGCACTGC ((.((((....)))).)) are 61.8 °C and -14.4 kcal/mol.
The like results for GCCGTGCGAAAGCCCCGC ((.(.((....)).).)) were, in that order, 29.3 °C and -9.26 kcal/mol.
For GCCGTGCGAAAGCGTGGC (((..((....))..))), the Tm in series [1] worked out at 63.4 °C. For the same sequence, the folding enthalpy in series [2] is -37.1 kcal/mol.
As to GCCGTGCGAAAGCTCAGC ((.(.((....)).).)), in series [1], the Tm is 40.4 °C. In addition, the folding enthalpy in series [2] is -15.4 kcal/mol.
In the case of GCCGTGCGAAAGCTCTGC ((.(.((....)).).)), the Tm in series [1] was 37.7 °C. The folding enthalpy in series [2] was -12.2 kcal/mol.
The like results for GCCGTGGGAAACTACGGC (((((.(....).))))) were, in that order, 61.1 °C and -42.8 kcal/mol.
The like results for GCCGTGTCGAAAGACGGC (((..(((....)))))) were, in that order, 58.9 °C and -31.4 kcal/mol.
In the same order, the values of GCCGTTCGAAAGAAAGGC (((.(((....))).))) are 59.3 °C and -28.8 kcal/mol.
As for GCCGTTCGAAAGAATGGC (((.(((....))).))), the Tm in series [1] was 62.6 °C. Moreover, the folding enthalpy in series [2] is -40.1 kcal/mol.
Take GCCGTTGGAAACAATGGC (((.(((....))).))): the Tm in series [1] is 55.8 °C. For the same sequence, the folding enthalpy in series [2] is -36.6 kcal/mol.
In the same order, the values of GCCGTTTCGAAAGAAGGC (((..(((....)))))) are 44.3 °C and -22.4 kcal/mol.
In the same order, the values of GCCTAAACGAAAGTTGGC (((..(((....)))))) are 46.7 °C and -24.9 kcal/mol.
Take GCCTAAGCGAAAGCTGGC (((..(((....)))))): in series [1], the Tm stood at 52.3 °C. Besides, the folding enthalpy in series [2] is -24.3 kcal/mol.
In the same order, the values of GCCTACGAAAGTAAAGGC ((((((....)))..))) are 50.2 °C and -41.2 kcal/mol.
The like results for GCCTACGAAAGTAATGGC ((((((....)))..))) were, in that order, 45.3 °C and -24.8 kcal/mol.
Take GCCTACGAAAGTAGGGC ((((((....))).))): in series [1], the Tm came out at 61.8 °C. For the same sequence, in series [2], the folding enthalpy was -16.4 kcal/mol.
Take GCCTACGGAAACGCAAGC ((.(.((....)).).)): the Tm in series [1] worked out at 26.9 °C. In series [2], the folding enthalpy was -11.9 kcal/mol.
